Measured values as given in ChEMBL document CHEMBL2177030.
The source made the active and inactive calls. The calls are words filed in the database; no cut-off is given here.

Legend:
[1] = molecular target: T1, Gastric triacylglycerol lipase (Canis lupus familiaris) (UniProt P80035); assay: Inhibition of dog recombinant gastric lipase expressed in transgenic maize at 200 molar excess compound concentration pre-incubated for 2 hrs with enzyme before substrate addition by pH-stat technique; type: single protein; settings: Stomach
T1 sequence (whole entry): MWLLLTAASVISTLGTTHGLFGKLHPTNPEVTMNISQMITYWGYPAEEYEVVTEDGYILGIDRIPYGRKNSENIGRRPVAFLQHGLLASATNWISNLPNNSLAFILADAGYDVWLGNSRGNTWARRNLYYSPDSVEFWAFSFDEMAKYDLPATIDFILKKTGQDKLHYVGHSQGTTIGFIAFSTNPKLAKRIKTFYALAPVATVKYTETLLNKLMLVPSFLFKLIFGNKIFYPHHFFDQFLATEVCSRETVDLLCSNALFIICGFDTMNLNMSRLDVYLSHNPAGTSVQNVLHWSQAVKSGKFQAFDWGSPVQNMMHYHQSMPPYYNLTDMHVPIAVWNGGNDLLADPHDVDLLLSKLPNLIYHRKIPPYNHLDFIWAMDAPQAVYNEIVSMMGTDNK

[2] = tested on: Mycobacterium tuberculosis; assay: Inhibition of Mycobacterium tuberculosis LipY pre-incubated for 30 mins with enzyme before substrate addition by pH-stat technique
Method in brief: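 Without NaTDC, LipY was incubated 30 min at 25 °C with inhibitor at xI 2–100. Residual activity was determined by pH-stat at 37 °C on TC4 in 2.5 mM Tris-HCl pH 7.5, 300 mM NaCl, 3 mM NaTDC. xI50 was taken from activity versus molar excess. Isopropanol-only controls were run. At least duplicate.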

[3] = molecular target: T2, Pancreatic triacylglycerol lipase (Homo sapiens) (UniProt P16233); assay: Inhibition of human recombinant pancreatic lipase expressed in Pichia pastoris at 200 molar excess compound concentration pre-incubated for 2 hrs with enzyme before substrate addition by pH-stat technique
T2 sequence (whole entry): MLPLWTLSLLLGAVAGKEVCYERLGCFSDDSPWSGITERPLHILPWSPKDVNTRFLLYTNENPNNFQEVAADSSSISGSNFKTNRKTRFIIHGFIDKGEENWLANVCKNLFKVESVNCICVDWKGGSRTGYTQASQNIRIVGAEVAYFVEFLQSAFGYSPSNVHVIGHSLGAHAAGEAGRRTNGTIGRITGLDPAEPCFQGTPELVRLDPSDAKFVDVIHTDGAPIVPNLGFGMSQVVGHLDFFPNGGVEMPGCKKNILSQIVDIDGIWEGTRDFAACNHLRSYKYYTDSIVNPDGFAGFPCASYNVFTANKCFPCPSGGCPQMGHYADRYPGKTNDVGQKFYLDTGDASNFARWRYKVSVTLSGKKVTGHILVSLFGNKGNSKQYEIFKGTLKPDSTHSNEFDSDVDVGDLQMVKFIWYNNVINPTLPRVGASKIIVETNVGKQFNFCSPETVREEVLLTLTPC

[4] = molecular target: T3, Pancreatic lipase-related protein 2 (Cavia porcellus) (UniProt P81139); assay: Inhibition of guinea pig recombinant PLRP2 expressed in Aspergillus oryzae at 200 molar excess compound concentration pre-incubated for 2 hrs with enzyme before substrate addition by pH-stat technique
T3 sequence (whole entry): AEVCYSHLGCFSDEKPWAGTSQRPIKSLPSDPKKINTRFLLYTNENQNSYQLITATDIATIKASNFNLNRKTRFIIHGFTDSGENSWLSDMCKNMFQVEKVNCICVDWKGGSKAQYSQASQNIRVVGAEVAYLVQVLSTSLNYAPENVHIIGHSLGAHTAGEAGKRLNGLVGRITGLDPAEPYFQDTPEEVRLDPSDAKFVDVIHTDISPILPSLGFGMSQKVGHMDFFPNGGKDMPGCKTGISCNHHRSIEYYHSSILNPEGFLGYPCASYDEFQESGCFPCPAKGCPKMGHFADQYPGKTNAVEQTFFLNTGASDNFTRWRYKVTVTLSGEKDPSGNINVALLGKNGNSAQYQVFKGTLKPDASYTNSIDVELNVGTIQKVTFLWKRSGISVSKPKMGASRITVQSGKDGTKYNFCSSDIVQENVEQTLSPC

[5] = molecular target: T4, Cutinase 1 (Fusarium vanettenii) (UniProt P00590); assay: Inhibition of Fusarium solani pisi cutinase pre-incubated for 30 mins with enzyme before substrate addition by pH-stat technique
T4 sequence (whole entry): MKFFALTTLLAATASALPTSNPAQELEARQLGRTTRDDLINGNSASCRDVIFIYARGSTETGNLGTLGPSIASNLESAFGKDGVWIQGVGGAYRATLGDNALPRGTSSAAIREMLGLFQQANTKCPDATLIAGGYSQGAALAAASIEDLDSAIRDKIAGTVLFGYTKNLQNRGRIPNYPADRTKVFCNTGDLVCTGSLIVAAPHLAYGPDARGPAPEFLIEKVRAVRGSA
Method in brief: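 Cutinase was preincubated for 30 min at 25 °C in 2 mM NaTDC, substrate absent, at inhibitor molar excess xI 2, 4, 20, 40 or 100. Residual activity was measured by pH-stat at 37 °C on TC4 emulsion at pH 8.0 with 0.25 mM NaTDC. xI50 is the molar excess giving 50% activity. Isopropanol controls were run. At least duplicate.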

[6] = molecular target: Monoacylglycerol lipase (Mycobacterium tuberculosis H37Rv) (UniProt O07427); assay: Inhibition of Mycobacterium tuberculosis Rv0183 pre-incubated for 30 mins with enzyme before substrate addition by pH-stat technique
Method in brief: (§1)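 Rv0183 was preincubated 30 min at 25 °C without NaTDC at inhibitor molar excess 2, 4, 20, 40 or 100. Residual monoglyceride lipase activity was measured by pH-stat at 37 °C with MC18 emulsion, pH 8.0, 3 mM NaTDC. xI50 was read from the residual-activity curve. Solvent controls were run. At least duplicate.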

[7] = tested on: Mycobacterium tuberculosis; assay: (§2) Inhibition of Mycobacterium tuberculosis LipY assessed as covalent bond formation with enzyme serine residue by measuring change in molecular weight of enzyme-compound complexes at 40 molar excess compound concentration pre-incubated for 30 mins with enzyme before substrate addition by MALDI-TOF mass spectrometry method
Method in brief: (§3)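 Each enzyme was preincubated with the inhibitor for 30 min at 25 °C at xI 40, with the inhibitor taken from a 5 mg/mL isopropanol stock. Intact masses of native and inhibited protein were measured by MALDI-TOF. For tryptic mapping, 5–50 pmol protein was reduced with DTT, alkylated with iodoacetamide and digested overnight at 37 °C.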

[8] = tested on: Mycobacterium tuberculosis; assay: Inhibition of Mycobacterium tuberculosis LipY assessed as half inactivation time pre-incubated with enzyme before substrate addition by pH-stat technique
Method in brief: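 LipY was incubated with inhibitor at xI 4 at 25 °C without NaTDC for up to 1 h. At time points, residual activity was titrated by pH-stat at 37 °C on TC4 emulsion in 2.5 mM Tris-HCl pH 7.5, 300 mM NaCl, 3 mM NaTDC. Half-inactivation time came from the curve. Runs were done at least in duplicate.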

[9] = molecular target: T2, Pancreatic triacylglycerol lipase (Homo sapiens)
[10] = molecular target: T1, Gastric triacylglycerol lipase (Canis lupus familiaris); assay: Inhibition of dog recombinant gastric lipase expressed in transgenic maize pre-incubated for 30 mins with enzyme before substrate addition by pH-stat technique; type: tissue-based; settings: Stomach
Method in brief: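 Gastric lipase was incubated 30 min at 25 °C with 4 mM NaTDC at inhibitor xI 2–100. Residual activity was measured by pH-stat at 37 °C on TC4 emulsion in 150 mM NaCl, 2 mM NaTDC, 2 µM BSA, pH 5.5. xI50 is the molar excess halving activity. At least duplicate.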

[11] = molecular target: T3, Pancreatic lipase-related protein 2 (Cavia porcellus); assay: Inhibition of guinea pig recombinant PLRP2 expressed in Aspergillus oryzae pre-incubated for 30 mins with enzyme before substrate addition by pH-stat technique
[12] = tested on: Mycobacterium tuberculosis; assay: Inhibition of Mycobacterium tuberculosis LipY at 40 molar excess compound concentration pre-incubated for 30 mins with enzyme before substrate addition by pH-stat technique
[13] = molecular target: Monoacylglycerol lipase (Mycobacterium tuberculosis H37Rv) (UniProt O07427); assay: Inhibition of Mycobacterium tuberculosis Rv0183 assessed as half inactivation time pre-incubated with enzyme before substrate addition by pH-stat technique
Method in brief: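 For the time course, Rv0183 was exposed to inhibitor at xI 4 at 25 °C without bile salt for 1 h. Residual activity was read at intervals by pH-stat at 37 °C using 100 µL MC18 in 15 mL 2.5 mM Tris-HCl pH 8.0, 150 mM NaCl, 3 mM NaTDC. t1/2 was derived from the curve. Runs were done at least in duplicate.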

[14] = molecular target: Monoacylglycerol lipase (Mycobacterium tuberculosis H37Rv) (UniProt O07427); assay: as §2, with “Rv0183” for “LipY”; method in brief: as §3
[15] = molecular target: Monoacylglycerol lipase (Mycobacterium tuberculosis H37Rv) (UniProt O07427); assay: Inhibition of Mycobacterium tuberculosis Rv0183 assessed as residual enzyme activity pre-incubated for 30 mins with enzyme before substrate addition by pH-stat technique; method in brief: as §1
[16] = molecular target: T4, Cutinase 1 (Fusarium vanettenii); assay: as §2, with “Fusarium solani pisi cutinase” for “Mycobacterium tuberculosis LipY”; method in brief: as §3

Chain of Monoacylglycerol lipase (Mycobacterium tuberculosis H37Rv) (O07427 whole entry): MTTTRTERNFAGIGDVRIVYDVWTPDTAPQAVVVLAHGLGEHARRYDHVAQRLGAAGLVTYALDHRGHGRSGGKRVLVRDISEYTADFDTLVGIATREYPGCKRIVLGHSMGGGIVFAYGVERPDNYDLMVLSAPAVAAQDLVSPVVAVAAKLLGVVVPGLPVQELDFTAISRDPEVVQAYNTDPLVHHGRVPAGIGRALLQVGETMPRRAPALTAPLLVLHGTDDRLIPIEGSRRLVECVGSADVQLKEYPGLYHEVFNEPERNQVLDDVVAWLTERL

SMILES	inhibition [1]	XI50 [2]	inhibition [3]	inhibition [4]	XI50 [5] [molar excess]	XI50 [6]	Activity [7] [Da]	T1/2 [8] [s]	XI50 [9] [molar excess]	XI50 [10] [molar excess]	XI50 [11] [molar excess]	inhibition [12] [%]	T1/2 [13] [s]	Activity [14] [Da]	Activity [15] [%]	Activity [16] [Da]
CCCCCCCCCCCCCCCCCCOP1(=O)CCCC(C(=O)OC)=C(C)O1 (configuration not stated)	inactive	0.59 molar excess	inactive	inactive	0.95	inactive										
CCCCCCCCCCCCCCCCOP1(=O)CCCC(C(=O)OC)=C(C)O1 (configuration not stated)	inactive	0.83 molar excess	inactive	inactive	0.56	inactive	444	9.6								
CCCCCCCCCCC[C@@H](C[C@@H]1OC(=O)[C@H]1CCCCCC)OC(=O)[C@H](CC(C)C)NC=O		7.07 molar excess			2.52	> 200 molar excess			18.4	5.6	0.53					
CCCCCC1CCP(=O)(OC)OC(C)=C1C(=O)OC (racemic)												14				
CCCCCCCCCCCCCCCCCC[C@@H]1CC[P@@](=O)(OC)OC(C)=C1C(=O)OC (racemic)	inactive	0.77 molar excess	inactive	inactive	1.18	3.15 molar excess										
CCCCCCCCCCCCCCCCCC[C@@H]1CC[P@](=O)(OC)OC(C)=C1C(=O)OC (racemic)	inactive	7.47 molar excess	inactive	inactive	7.26	> 100 molar excess										
CCCCCCCCCCCCCCCC[C@@H]1CC[P@@](=O)(OC)OC(C)=C1C(=O)OC (racemic)	inactive	0.6 molar excess	inactive	inactive	2.54	1.32 molar excess										
CCCCCCCCCCCCCCCC[C@@H]1CC[P@](=O)(OC)OC(C)=C1C(=O)OC (racemic)	inactive	3.47 molar excess	inactive	inactive	4.43	> 100 molar excess										
CCCCCCCCCCCC[C@@H]1CC[P@@](=O)(OC)OC(C)=C1C(=O)OC (racemic)	inactive	3.46 molar excess	inactive	inactive	2	5.23 molar excess										
CCCCCCCCCCCC[C@@H]1CC[P@](=O)(OC)OC(C)=C1C(=O)OC (racemic)	inactive	6.14 molar excess	inactive	inactive	3.63	2.44 molar excess										
CCCCCCCCCC[C@@H]1CC[P@@](=O)(OC)OC(C)=C1C(=O)OC (racemic)	inactive	2.81 molar excess	inactive	inactive	1.98	1.13 molar excess							86.4	377	6	
CCCCCCCCCC[C@@H]1CC[P@](=O)(OC)OC(C)=C1C(=O)OC (racemic)	inactive	25.8 molar excess	inactive	inactive	14.6	3.57 molar excess										
CCCCC[C@@H]1CC[P@@](=O)(OC)OC(C)=C1C(=O)OC (racemic)	inactive	> 100 molar excess	inactive	inactive	1.42	2.7 molar excess										
CCCCC[C@@H]1CC[P@](=O)(OC)OC(C)=C1C(=O)OC (racemic)	inactive	> 100 molar excess	inactive	inactive	26.2	3.79 molar excess										
COC(=O)C1=C(C)OP(=O)(OC)CCC1 (racemic)	inactive	> 100 molar excess	inactive	inactive	1.39	30.5 molar excess						14				233
COP1(=O)CCCC(CO)=C(C)O1 (racemic)	inactive	inactive	inactive	inactive	> 100	inactive										
CO[P@@]1(=O)CC[C@@H]2COC(=O)C2=C(C)O1 (racemic)	inactive	> 100 molar excess	inactive	inactive	4.49	41.6 molar excess						14				
CO[P@]1(=O)CC[C@@H]2COC(=O)C2=C(C)O1 (racemic)	inactive	> 100 molar excess	inactive	inactive	8.77	43.2 molar excess						14				
